Tests used:
Type in all cases: functional
[1] = tested on: NCI-H23; assay: Cytotoxicity against human NCI-H23 cells at 10^-8 M after 48 hrs by SRB assay; conditions: NCI-H23, 48 h, read-out: GI
[2] = tested on: MCF7; assay: Cytotoxicity against human MCF7 cells at 10^-8 M after 48 hrs by SRB assay; conditions: MCF7, 48 h, read-out: GI
[3] = tested on: K562; assay: Cytotoxicity against human K562 cells at 10^-7 M after 48 hrs by SRB assay; conditions: K562, 48 h, read-out: GI
[4] = Cytotoxicity against human UO31 cells at 10^-6 M after 48 hrs by SRB assay; conditions: UO-31, 48 h, read-out: GI
[5] = tested on: COLO 205; assay: Cytotoxicity against human COLO205 cells at 10^-7 M after 48 hrs by SRB assay; conditions: COLO 205, 48 h, read-out: GI
[6] = tested on: TK-10; assay: Cytotoxicity against human TK10 cells at 10^-8 M after 48 hrs by SRB assay; conditions: TK-10, 48 h, read-out: GI
[7] = tested on: K562; assay: Cytotoxicity against human K562 cells at 10^-5 M after 48 hrs by SRB assay; conditions: K562, 48 h, read-out: GI
[8] = tested on: M14; assay: Cytotoxicity against human M14 cells at 10^-7 M after 48 hrs by SRB assay; conditions: M14, 48 h, read-out: GI
[9] = tested on: A549; assay: Cytotoxicity against human A549 cells after 48 hrs by SRB assay; conditions: A549, 48 h
[10] = tested on: NCI-H522; assay: Cytotoxicity against human NCI-H522 cells at 10^-8 M after 48 hrs by SRB assay; conditions: NCI-H522, 48 h, read-out: GI
[11] = Cytotoxicity against human OVCAR4 cells at 10^-8 M after 48 hrs by SRB assay; conditions: OVCAR-4, 48 h, read-out: GI
[12] = tested on: HOP-92; assay: Cytotoxicity against human HOP92 cells at 10^-8 M after 48 hrs by SRB assay; conditions: HOP-92, 48 h, read-out: GI
[13] = Cytotoxicity against human UO31 cells at 10^-5 M after 48 hrs by SRB assay; conditions: UO-31, 48 h, read-out: GI
[14] = tested on: SK-MEL-2; assay: Cytotoxicity against human SK-MEL-2 cells at 10^-7 M after 48 hrs by SRB assay; conditions: SK-MEL-2, 48 h, read-out: GI
[15] = tested on: A498; assay: Cytotoxicity against human A498 cells at 10^-7 M after 48 hrs by SRB assay; conditions: A498, 48 h, read-out: GI
[16] = Cytotoxicity against human Hs578T cells at 10^-8 M after 48 hrs by SRB assay; conditions: Hs-578T, read-out: GI
[17] = tested on: BT-549; assay: Cytotoxicity against human BT549 cells at 10^-8 M after 48 hrs by SRB assay; conditions: BT-549, 48 h, read-out: GI
[18] = tested on: SW-620; assay: Cytotoxicity against human SW620 cells at 10^-8 M after 48 hrs by SRB assay; conditions: SW-620, 48 h, read-out: GI
[19] = tested on: HT-29; assay: Cytotoxicity against human HT-29 cells at 10^-7 M after 48 hrs by SRB assay; conditions: HT-29, 48 h, read-out: GI
[20] = tested on: SR; assay: Cytotoxicity against human SR cells at 10^-6 M after 48 hrs by SRB assay; conditions: read-out: GI
[21] = tested on: CCRF-CEM; assay: Cytotoxicity against human CCRF-CEM cells at 10^-8 M after 48 hrs by SRB assay; conditions: read-out: GI
[22] = tested on: SNB-75; assay: Cytotoxicity against human SNB75 cells at 10^-8 M after 48 hrs by SRB assay; conditions: SNB-75, 48 h, read-out: GI
[23] = tested on: HCC 2998; assay: Cytotoxicity against human HCC2998 cells at 10^-8 M after 48 hrs by SRB assay; conditions: HCC 2998, 48 h, read-out: GI
[24] = tested on: CAKI-1; assay: Cytotoxicity against human Caki1 cells at 10^-8 M after 48 hrs by SRB assay; conditions: CAKI-1, 48 h, read-out: GI
[25] = tested on: MDA-MB-231; assay: Cytotoxicity against human MDA-MB-231 cells at 10^-7 M after 48 hrs by SRB assay; conditions: MDA-MB-231, 48 h, read-out: GI
[26] = tested on: LOX IMVI; assay: Cytotoxicity against human LOXIMVI cells at 10^-7 M after 48 hrs by SRB assay; conditions: read-out: GI
[27] = Cytotoxicity against human EKVX cells at 10^-8 M after 48 hrs by SRB assay; conditions: read-out: GI
[28] = tested on: A498; assay: Cytotoxicity against human A498 cells at 10^-8 M after 48 hrs by SRB assay; conditions: A498, 48 h, read-out: GI
[29] = tested on: SR; assay: Cytotoxicity against human SR cells at 10^-5 M after 48 hrs by SRB assay; conditions: read-out: GI
[30] = tested on: SN12C; assay: Cytotoxicity against human SN12C cells at 10^-7 M after 48 hrs by SRB assay; conditions: read-out: GI
[31] = tested on: RXF 393; assay: Cytotoxicity against human RXF393 cells at 10^-7 M after 48 hrs by SRB assay; conditions: RXF 393, 48 h, read-out: GI
[32] = tested on: KM12; assay: Cytotoxicity against human KM12 cells at 10^-7 M after 48 hrs by SRB assay; conditions: KM12, 48 h, read-out: GI
[33] = tested on: SF-268; assay: Cytotoxicity against human SF268 cells at 10^-8 M after 48 hrs by SRB assay; conditions: SF-268, 48 h, read-out: GI
[34] = tested on: SK-OV-3; assay: Cytotoxicity against human SKOV3 cells at 10^-8 M after 48 hrs by SRB assay; conditions: SK-OV-3, 48 h, read-out: GI
[35] = tested on: RXF 393; assay: Cytotoxicity against human RXF393 cells after 48 hrs by SRB assay; conditions: RXF 393, 48 h
[36] = tested on: IGROV-1; assay: Cytotoxicity against human IGROV1 cells at 10^-7 M after 48 hrs by SRB assay; conditions: IGROV-1, 48 h, read-out: GI
[37] = tested on: HCT-116; assay: Cytotoxicity against human HCT116 cells at 10^-8 M after 48 hrs by SRB assay; conditions: HCT-116, 48 h, read-out: GI
[38] = tested on: HL-60(TB); assay: Cytotoxicity against human HL-60(TB) cells at 10^-7 M after 48 hrs by SRB assay; conditions: HL-60, 48 h, read-out: GI
Procedure, shortened: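 NCI 60-human-tumour-cell-line screen run over a 5-log dose range (100, 10, 1, 0.1 and 0.01 µM). Cells were exposed to drug for 48 h. Growth was estimated by sulforhodamine B protein staining. Values are percent growth inhibition at each concentration, relative to untreated control cells.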

[39] = tested on: IGROV-1; assay: Cytotoxicity against human IGROV1 cells at 10^-8 M after 48 hrs by SRB assay; conditions: IGROV-1, 48 h, read-out: GI
[40] = tested on: NCI-H322M; assay: Cytotoxicity against human NCI-H322M cells at 10^-8 M after 48 hrs by SRB assay; conditions: read-out: GI
[41] = tested on: SN12C; assay: Cytotoxicity against human SN12C cells at 10^-8 M after 48 hrs by SRB assay; conditions: read-out: GI
[42] = tested on: SK-MEL-5; assay: Cytotoxicity against human SK-MEL-5 cells at 10^-8 M after 48 hrs by SRB assay; conditions: SK-MEL-5, 48 h, read-out: GI

CCN(Cc1nc2cc(C(F)(F)F)ccc2nc1-c1ccccc1)c1ccc(OC)c(OC)c1
56%: inhibition of growth at 10 µM [29]
62%: inhibition of growth at 10 µM [7]
372 nM: GI50 [9]
309 nM: GI50 [35]
< 40%: inhibition of growth at 0.01 µM [1] | inhibition of growth at 0.01 µM [2] | inhibition of growth at 0.1 µM [3] | inhibition of growth at 1 µM [4] | inhibition of growth at 0.1 µM [5] | inhibition of growth at 0.01 µM [6] | inhibition of growth at 0.1 µM [8] | inhibition of growth at 0.01 µM [10] | inhibition of growth at 0.01 µM [11] | inhibition of growth at 0.01 µM [12] | inhibition of growth at 10 µM [13] | inhibition of growth at 0.1 µM [14] | inhibition of growth at 0.1 µM [15] | inhibition of growth at 0.01 µM [16] | inhibition of growth at 0.01 µM [17] | inhibition of growth at 0.01 µM [18] | inhibition of growth at 0.1 µM [19] | inhibition of growth at 1 µM [20] | inhibition of growth at 0.01 µM [21] | inhibition of growth at 0.01 µM [22] | inhibition of growth at 0.01 µM [23] | inhibition of growth at 0.01 µM [24] | inhibition of growth at 0.1 µM [25] | inhibition of growth at 0.1 µM [26] | inhibition of growth at 0.01 µM [27] | inhibition of growth at 0.01 µM [28] | inhibition of growth at 0.1 µM [30] | inhibition of growth at 0.1 µM [32] | inhibition of growth at 0.01 µM [33] | inhibition of growth at 0.01 µM [34] | inhibition of growth at 0.1 µM [36] | inhibition of growth at 0.01 µM [37] | inhibition of growth at 0.1 µM [38] | inhibition of growth at 0.01 µM [39] | inhibition of growth at 0.01 µM [40] | inhibition of growth at 0.01 µM [41] | inhibition of growth at 0.01 µM [42]
43%: inhibition of growth at 0.1 µM [31]

Source: ChEMBL document CHEMBL3120154, “2-[N-Alkyl(R-phenyl)-aminomethyl]-3-phenyl-7-trifluoromethylquinoxalines as anticancer agents inhibitors of folate enzymes” (Eur J Med Chem, 2014)
